Experimental data: ChEMBL document CHEMBL1127414 (J Med Chem, 1994); call rule not given here
Converted amounts (≈) assume the structure as drawn. One block for each molecule: values may come before it.

Assays:
Mus musculus [1] = test: Tested for its ability to inhibit the incorporation of [5-3H]-mevalonolactone into cholesterol by in vivo mouse assay by peroral administration at a dose of 12 mg/kg; assay type: functional; details: route oral
In short: (§1)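 Female Swiss Webster mice (~25 g), six per group, dosed po by gavage with inhibitor suspended in 5% emulphor. 30 min later, 0.5 μCi/mouse [5-3H]mevalonolactone in saline given sc. Livers removed 30 min after that and saponified in KOH/EtOH overnight at 55 °C, then petroleum-ether extracted. Nonsaponifiable dpm counted. Compounds first tested at a single dose (typically 12 or 24 mg/kg).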

[2] = target: T1, Squalene synthase (Mus musculus) (UniProt P53798); test: Tested for the effective dose required for the incorporation of [5-3H]-mevalonolactone into cholesterol by in vivo mouse assay by peroral administration; assay type: functional, organism-based; in short: as §1
T1 sequence (whole entry): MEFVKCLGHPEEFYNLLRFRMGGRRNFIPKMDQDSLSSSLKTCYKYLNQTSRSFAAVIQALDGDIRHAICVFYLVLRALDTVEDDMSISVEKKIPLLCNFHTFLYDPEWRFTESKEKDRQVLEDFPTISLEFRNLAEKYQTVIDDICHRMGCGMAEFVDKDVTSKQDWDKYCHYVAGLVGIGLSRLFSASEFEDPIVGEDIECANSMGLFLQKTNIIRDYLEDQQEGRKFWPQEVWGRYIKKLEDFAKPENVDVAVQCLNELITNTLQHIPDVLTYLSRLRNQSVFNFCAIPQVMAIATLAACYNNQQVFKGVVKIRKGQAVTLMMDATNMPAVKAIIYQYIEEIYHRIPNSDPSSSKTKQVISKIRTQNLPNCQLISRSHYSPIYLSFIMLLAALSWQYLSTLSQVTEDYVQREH

Squalene synthase [3] = target: T2, Squalene synthase (Rattus norvegicus, UniProt Q02769); test: Tested for inhibition against squalene synthase enzyme in rat liver
T2 sequence (Q02769 whole entry): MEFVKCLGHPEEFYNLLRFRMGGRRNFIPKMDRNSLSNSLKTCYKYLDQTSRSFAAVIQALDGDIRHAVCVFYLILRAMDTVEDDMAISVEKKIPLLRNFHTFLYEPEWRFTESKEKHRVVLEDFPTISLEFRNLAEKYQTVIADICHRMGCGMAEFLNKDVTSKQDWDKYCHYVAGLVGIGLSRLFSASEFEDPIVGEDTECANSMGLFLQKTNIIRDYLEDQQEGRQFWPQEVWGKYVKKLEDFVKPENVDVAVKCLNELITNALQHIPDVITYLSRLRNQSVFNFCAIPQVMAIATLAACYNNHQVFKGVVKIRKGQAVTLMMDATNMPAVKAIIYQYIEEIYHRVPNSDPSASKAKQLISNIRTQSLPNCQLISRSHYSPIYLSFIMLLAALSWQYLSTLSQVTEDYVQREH

[4] = target: T3, Squalene synthase (Rattus norvegicus) (UniProt Q02769); test: concentration required to inhibit rat liver squalene synthase enzyme relative to control (L-694,599)
T3 sequence (whole entry): T2 sequence (Q02769 whole entry)
In short: (§2)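 Enzyme from rat liver. […] Inhibitors added in DMSO (0.3% final) as 3-fold serial dilutions, usually up to 30 ng/mL (about 40 nM). IC50 read from % inhibition vs log concentration.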

HepG2 [5] = test: Concentration required to inhibit cholesterol synthesis in Hep G2 cells; assay type: functional, cell-based; details: Homo sapiens
In short: (§3)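 Hep G2 cells held 2 days in lipoprotein-depleted FBS to stimulate sterol synthesis, then given inhibitor in serum-free medium for 2 h. 15 μCi [5-3H]mevalonate (0.2 mCi/mmol) added for 1 h. Cells washed and saponified, and radioactivity counted by scintillation.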

[6] = target: T3, Squalene synthase (Rattus norvegicus); test: Concentration required to inhibit rat liver squalene synthase enzyme relative to control (L-694,599); in short: as §2
HepG2 [7] = test: Concentration of compound required to inhibit cholesterol synthesis in Hep G2 cells relative to control (IC50 of L-694,599); assay type: functional, Homo sapiens; in short: as §3
Squalene synthase [8] = target: T2, Squalene synthase; test: Concentration required for inhibition of rat liver squalene synthase enzyme at 161 nM; NA = not active
Mus musculus [9] = test: Tested for its ability to inhibit the incorporation of [5-3H]-mevalonolactone into cholesterol by in vivo mouse assay by peroral administration at a dose of 40 mg/kg; assay type: functional; details: route oral; in short: as §1
Squalene synthase [10] = target: T2, Squalene synthase; test: Concentration required for inhibition of rat liver squalene synthase enzyme at 161 nM; Not active
HepG2 [11] = test: Concentration required to inhibit cholesterol synthesis in Hep G2 cells relative to control (IC50 of L-694,599); assay type: functional, Homo sapiens; in short: as §3
Aspergillus fumigatus = test: Concentration required to inhibit growth of MF 4839 strain of Aspergillus fumigatus; assay type: functional
In short: (§4)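 Broth microdilution against a panel of clinically relevant fungal strains. Read-out was the minimum fungicidal concentration in μg/mL.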

Candida parapsilosis = test: Concentration required to inhibit growth of MY 1010 strain of Candida parapsilosis; assay type: functional; details: Lodderomyces parapsilosis; in short: as §4
Candida albicans [12] = test: Concentration required to inhibit growth of MY 1055 strain of Candida albicans; assay type: functional; in short: as §4
Candida albicans [13] = test: Concentration required to inhibit growth of MY 1750 strain of Candida albicans; assay type: functional; in short: as §4
Candida tropicalis = test: Concentration required to inhibit growth of MY 1012 strain of Candida tropicalis; assay type: functional; in short: as §4
Cryptococcus neoformans [14] = test: Concentration required to inhibit growth of MY 1051 strain of Cryptococcus neoformans; assay type: functional; in short: as §4
Cryptococcus neoformans [15] = test: Concentration required to inhibit growth of MY 2061 strain of Cryptococcus neoformans; assay type: functional; in short: as §4
Mus musculus [16] = test: Ability to inhibit the incorporation of [5-3H]-mevalonolactone into cholesterol by in vivo mouse assay by peroral administration at a dose of 24 mg/kg; assay type: functional; details: route oral; in short: as §1
Trichophyton benhamiae = test: Concentration required to inhibit growth of MF 4864 strain of Trichophyton mentagrophytes; assay type: functional, Arthroderma benhamiae; in short: as §4

ED50 [2]: > 12 mg/kg
IC50 (Squalene synthase [3]): 2 nM
Relative activity [4]: 0.15
SMILES: C=C(CCC12OC(C(=O)O)C(O)(C(=O)O)C(C(=O)O)(O1)[C@H](OC(=O)CC(C)(C)C)[C@H]2O)[C@@H](OC(C)=O)[C@H](C)Cc1ccccc1 (some centres undefined)
inhibition in vivo at 12 mg/kg (Mus musculus [1]): 25%

IC50 (HepG2 [5]): 9600 nM
IC50 (Squalene synthase [3]): 0.66 nM
Relative activity [6]: 0.17
SMILES: C=C(CCC12OC(C(=O)O)C(O)(C(=O)O)C(C(=O)O)(O1)[C@H](OC(=O)CCCCCCC)[C@H]2O)[C@@H](OC(C)=O)[C@H](C)Cc1ccccc1 (some centres undefined)
Relative activity (HepG2 [7]): 0.57

IC50 (Squalene synthase [3]): 110 nM
Relative activity [6]: 0.0026
SMILES: CCCC(=O)O[C@@H]1[C@@H](O)C2(CCCC[C@H](C)Cc3ccccc3)OC(C(=O)O)C(O)(C(=O)O)C1(C(=O)O)O2 (some centres undefined)
inhibition in vivo at 12 mg/kg (Mus musculus [1]): -3%

IC50 (Squalene synthase [8]): Not Active
SMILES: C=C(CCC12OC(C(=O)O)C(OCCCCCCCCCCCOc3ccccc3)(C(=O)O)C(C(=O)O)(O1)[C@H](OCCCCCCCCCCCOc1ccccc1)[C@H]2O)[C@@H](OC(C)=O)[C@H](C)Cc1ccccc1 (some centres undefined)

IC50 (Squalene synthase [3]): 0.16 nM
Relative activity [4]: 0.81
SMILES: C=C(CCC12OC(C(=O)O)C(O)(C(=O)O)C(C(=O)O)(O1)[C@H](OCCCCCCCCOc1ccccc1)[C@H]2O)[C@@H](OC(C)=O)[C@H](C)Cc1ccccc1 (some centres undefined)
inhibition in vivo at 40 mg/kg (Mus musculus [9]): 4%

ED50 [2]: > 12 mg/kg
IC50 (Squalene synthase [10]): Not Active
SMILES: C=C(CCC12OC(C(=O)O)C(O)(C(=O)O)C(C(=O)O)(O1)[C@H](OC(=O)C(C)(C)C)[C@H]2O)[C@@H](OC(C)=O)[C@H](C)Cc1ccccc1 (some centres undefined)
inhibition in vivo at 12 mg/kg (Mus musculus [1]): -2%

IC50 (HepG2 [5]): 2200 nM
IC50 (Squalene synthase [3]): 0.21 nM
Relative activity [4]: 1.43
SMILES: C=C(CCC12OC(C(=O)O)C(O)(C(=O)O)C(C(=O)O)(O1)[C@H](OCCCCCCCCCC)[C@H]2O)[C@@H](OC(C)=O)[C@H](C)Cc1ccccc1 (some centres undefined)
Relative activity (HepG2 [11]): 4.09
inhibition in vivo at 40 mg/kg (Mus musculus [9]): 28%

IC50 (HepG2 [5]): 14000 nM
IC50 (Squalene synthase [3]): 0.79 nM
Relative activity [4]: 0.15
SMILES: C=C(CCC12OC(C(=O)O)C(O)(C(=O)O)C(C(=O)O)(O1)[C@H](OCCCCCCCCCCCCCCCC)[C@H]2O)[C@@H](OC(C)=O)[C@H](C)Cc1ccccc1 (some centres undefined)
Relative activity (HepG2 [11]): 0.49

IC50 (HepG2 [5]): 3600 nM
SMILES: C=C(CCC12OC(C(=O)O)C(O)(C(=O)O)C(C(=O)O)(O1)[C@H](OC(=O)NCCCCCCCCCC)[C@H]2O)[C@@H](OC(C)=O)[C@H](C)Cc1ccccc1 (some centres undefined)
MFC (Aspergillus fumigatus): 32 µg/mL (≈ 44.3 µM)
MFC (Candida parapsilosis): 8 µg/mL (≈ 11.1 µM)
MFC (Candida albicans [12]): 8 µg/mL (≈ 11.1 µM)
MFC (Candida albicans [13]): 4 µg/mL (≈ 5.54 µM)
MFC (Candida tropicalis): 16 µg/mL (≈ 22.2 µM)
MFC (Cryptococcus neoformans [14]): 4 µg/mL (≈ 5.54 µM)
MFC (Cryptococcus neoformans [15]): 0.5 µg/mL (≈ 0.693 µM)
inhibition in vivo at 24 mg/kg (Mus musculus [16]): 4%
MFC (Trichophyton benhamiae): 2 µg/mL (≈ 2.77 µM)

IC50 (Squalene synthase [10]): Not Active
SMILES: C=C(CCC12OC(C(=O)O)C(OCCC)(C(=O)O)C(C(=O)O)(O1)[C@H](OCCC)[C@H]2O)[C@@H](OC(C)=O)[C@H](C)Cc1ccccc1 (some centres undefined)

IC50 (HepG2 [5]): 8000 nM
IC50 (Squalene synthase [3]): 0.38 nM
Relative activity [6]: 0.45
SMILES: C=C(CCC12OC(C(=O)O)C(O)(C(=O)O)C(C(=O)O)(O1)[C@H](OC(=O)CCCCCCCCCCc1ccccc1)[C@H]2O)[C@@H](OC(C)=O)[C@H](C)Cc1ccccc1 (some centres undefined)
Relative activity (HepG2 [11]): 1.37
inhibition in vivo at 24 mg/kg (Mus musculus [16]): 11%

IC50 (Squalene synthase [8]): Not Active
SMILES: C=C(CCC12OC(C(=O)O)C(OCCCCCCCCCCCCCC)(C(=O)O)C(C(=O)O)(O1)[C@H](OCCCCCCCCCCCCCC)[C@H]2O)[C@@H](OC(C)=O)[C@H](C)Cc1ccccc1 (some centres undefined)
